# Source: PubChem BioAssay AID1480 (NMMLSC, 2009)
# Some of the results follow. Values without a mark were called inactive. Active and inactive are the calls of the source.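 How the source made its calls: active means fluorescence in ABCG2-expressing cells above the plate's control-well mean plus 3 SD (cut at about 15 in these data); inactive means the rest.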
# Test: compound autofluorescence in ABCG2-expressing IgMXP3 cells, confirmation, artefact control for ABC transporter inhibitor project, cell-based, 488/530 nm, flow cytometry (AID 1480)
# Conditions: compound autofluorescence 488/530 nm, at 6.6 µM, active compounds read high
# Method in brief: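 Material: ABCG2-expressing drug-resistant IgMXP3 cells | Input: 3 million cells/mL final | Medium: JC-1 kit assay buffer | Probe or stimulus: no JC-1 substrate | Times: Cell–compound exposure 10 min, 25 °C, end-over-end rotation | Measured by: High-throughput flow cytometry, green FL1 channel fluorescence | Evaluation: Compound-well median cell fluorescence minus DMSO-well median fluorescence | Benchmarks: DMSO-only wells as cell background reference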
row,Structure (SMILES),fluorescence
1,Cc1ccc(OCC(O)CN2CCN(CC(O)COc3ccc(C)cc3Cl)CC2)c(Cl)c1 (stereo not drawn),31.2 (active)
2,CCOCC(=O)Nc1sc2c(c1C(=O)OCC)CCCC2,3.96
3,COc1cccc(NC(=O)c2ccc(Cn3cc([N+](=O)[O-])cn3)o2)c1,9.06
4,Cc1cccc2cc(CN(Cc3cccs3)C(c3nnnn3C3CCCC3)C(C)C)c(=O)[nH]c12 (stereo not drawn),-2.04
5,C=CCn1c(SCCOc2ccc(OC)cc2)nnc1C(NC(=O)c1ccc(OC)cc1)C(C)C (stereo not drawn),65.8 (active)
6,C/C(=N\Nc1ncc(Cl)cc1Cl)c1ccc(S(=O)(=O)NCc2ccco2)cc1,-1.09
7,COc1ccc(-n2c(C)cc(C(=O)COC(=O)c3cc(OC)c(OC)cc3NC(=O)c3cccs3)c2C)cc1,1.61
8,Cc1c(CCOC(=O)CC23CC4CC(CC(C)(C4)C2)C3)sc[n+]1Cc1ccc([N+](=O)[O-])cc1,-1.69
9,O=C(Cc1c[nH]c2ccccc12)N/N=C/c1cccc(F)c1,-0.24
10,Cc1ccc(-n2c(SCC(=O)Nc3ncc(Cl)cc3Cl)nc3ccccc32)cc1,-0.59
11,COc1ccc(C)cc1NC(=O)C(Sc1ccccc1)c1ccccc1 (stereo not drawn),-1.74
12,CCOC(=O)c1sc(NC(=O)CSc2nnc(-c3ccco3)o2)c(C(=O)OCC)c1C,2.51
13,CCN1/C(=C/c2ccc3ccc(C)cc3[n+]2CC)Sc2ccccc21,228 (active)
